Activity calls are given as the source filed them. No cut-off for these calls is given here.
What was measured:
[1] = Inhibition of thrombin in dog plasma; assay type: cell-free; details: Canis lupus familiaris
[2] = biological target: Coagulation factor XI (Homo sapiens) (UniProt P03951); assay: Inhibition of purified human plasma factor-11a up to 20 uM using Boc-Glu(OBzl)-Ala-Arg-AMC substrate incubated for 30 mins by fluorescence based assay; details: dose microM <=20, time 30.0 min
How it was run: (§1)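 Final levels: thrombin 0.02 nM; FXa 1.3 nM; FXIa 0.15 nM; plasmin 1.2 nM (substrate 50 μM); tPA 2 nM; kallikrein 0.2 nM; trypsin 0.1 nM; other AMC substrates 5 μM. FVIIa 0.5 pM coupled with tissue factor, factor X 12 nM, FXa substrate 50 μM.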

[3] = AUC/dose in Wistar Hannover rat at 0.3 to 0.5 mg/kg, iv by LC-MS/MS analysis; assay type: ADME, organism-based; details: in vivo, dose 0.3-0.5 mg/kg, time <=24 hrs
How it was run: (§2)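 Male Wistar Hannover rats, catheterized under isoflurane; one day later iv injection into lateral tail vein at 0.3 to 0.5 mg/kg in plasma containing 2% DMSO. Blood sampled via catheter from 0.033 to 24 h. Plasma precipitated with acetonitrile, analysed by LC-MS/MS (10 mM ammonium acetate pH 3.0/acetonitrile gradient). PK parameters calculated from plasma concentrations.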

[4] = MRT in Wistar Hannover rat at 0.3 to 0.5 mg/kg, iv by LC-MS/MS analysis; assay type: ADME, organism-based; details: in vivo, dose 0.3-0.5 mg/kg, time <=24 hrs; how it was run: as §2
[5] = Oral bioavailability in Wistar Hannover rat at 1 mg/kg by LC-MS/MS analysis; assay type: ADME, organism-based; details: in vivo, time <=24 hrs
How it was run: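 Catheterized male Wistar Hannover rats dosed by gavage at 1 mg/kg in 10% ethanol/40% PEG/50% water. Blood taken via catheter at 0.083 to 24 h. Plasma precipitated with acetonitrile and analysed by LC-MS/MS. Bioavailability derived against iv dosing at 0.3 to 0.5 mg/kg.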

[6] = Permeability from apical to basolateral side in human Caco2 cells incubated for 2 hrs by LC-MS/MS analysis; assay type: ADME, cell-based; details: Caco-2
How it was run: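 Caco-2 cells grown 15 d on 0.4 μm inserts, TEER ≥600 Ω. Compound (DMSO stock diluted 100-fold) in HBSS pH 7.4 with 10 mM HEPES and 20 mM glucose, added apically or basolaterally. Incubated 2 h at 37 °C and analysed by LC-MS/MS. Papp = (Vr/P0)·(1/S)·(P2/t); mean and SD.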

Rattus norvegicus = assay: Antithrombotic activity in HsdCpd:WU rat model of arteriovenous shunt model assessed as reduction in thrombus weight at 0.6 to 6 mg/kg/hr, iv; assay type: functional, organism-based; details: dose mg/kg/hr 0.6-6
How it was run: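 Fasting male HsdCpd:WU rats, 300−350 g, anesthetized with Inactin (150−180 mg/kg). Jugular vein and carotid artery linked by a 10 cm PE 60 shunt. Shunt opened 20 min after iv bolus for 15 min; thrombus on nylon thread weighed.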

[7] = Protein binding in rat plasma; assay type: ADME, cell-free; details: read-out: PPB (converted)
[8] = Toxicity in HsdCpd:WU rat model of arteriovenous shunt model assessed as prolongation of bleeding time at 0.6 to 6 mg/kg/hr, iv; assay type: organism-based; details: in vivo, dose 0.6-6 mg/kg/hr
Trypsin (Homo sapiens) = Trypsin (Homo sapiens) (UniProt P07477+P07478+P35030); assay: Inhibition of purified human plasma trypsin up to 20 uM using Boc-Ile-Glu-Gly-Arg-AMC substrate incubated for 30 mins by fluorescence based assay; assay type: protein assay; details: dose microM <=20, time 30.0 min; how it was run: as §1
[9] = biological target: Plasminogen (Homo sapiens) (UniProt P00747); assay: Inhibition of purified human plasma plasmin up to 20 uM using MeOSuc-Ala-Phe-Lys-AMC substrate incubated for 30 mins by fluorescence based assay; details: dose microM <=20, time 30.0 min; how it was run: as §1
Sequence of Plasminogen (Homo sapiens) (P00747 97-580 limits assumed): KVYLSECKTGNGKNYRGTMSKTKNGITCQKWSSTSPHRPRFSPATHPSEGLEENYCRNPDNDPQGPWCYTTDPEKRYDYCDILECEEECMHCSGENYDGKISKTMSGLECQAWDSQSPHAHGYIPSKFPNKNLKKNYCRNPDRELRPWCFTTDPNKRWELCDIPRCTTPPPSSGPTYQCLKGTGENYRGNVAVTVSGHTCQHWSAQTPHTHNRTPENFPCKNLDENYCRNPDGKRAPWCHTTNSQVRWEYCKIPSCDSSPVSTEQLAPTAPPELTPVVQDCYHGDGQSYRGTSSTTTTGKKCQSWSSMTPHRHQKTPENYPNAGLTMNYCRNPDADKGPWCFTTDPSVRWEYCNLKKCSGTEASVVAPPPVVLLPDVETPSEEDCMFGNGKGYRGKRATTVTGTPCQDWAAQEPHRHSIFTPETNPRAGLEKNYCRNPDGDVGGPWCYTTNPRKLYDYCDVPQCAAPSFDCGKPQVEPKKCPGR
Sequence of Plasminogen (Homo sapiens) (P00747 581-810 limits assumed): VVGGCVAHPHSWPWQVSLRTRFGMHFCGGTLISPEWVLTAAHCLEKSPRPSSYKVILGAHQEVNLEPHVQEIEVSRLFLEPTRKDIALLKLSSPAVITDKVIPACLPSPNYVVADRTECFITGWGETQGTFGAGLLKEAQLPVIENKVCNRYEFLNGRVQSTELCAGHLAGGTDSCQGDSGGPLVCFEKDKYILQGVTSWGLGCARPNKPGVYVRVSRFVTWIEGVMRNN

[10] = Terminal half-life in orally dosed healthy human; assay type: ADME, organism-based; details: in vivo, po, read-out: beta t1/2 (converted)
[11] = biological target: Coagulation factor X (Homo sapiens) (UniProt P00742); assay: Inhibition of purified human plasma factor-10a up to 20 uM using Boc-Ile-Glu-Gly-Arg-AMC substrate incubated for 30 mins by fluorescence based assay; details: dose microM <=20, time 30.0 min; how it was run: as §1
Sequence of Coagulation factor X (Homo sapiens) (P00742 41-179 limits assumed): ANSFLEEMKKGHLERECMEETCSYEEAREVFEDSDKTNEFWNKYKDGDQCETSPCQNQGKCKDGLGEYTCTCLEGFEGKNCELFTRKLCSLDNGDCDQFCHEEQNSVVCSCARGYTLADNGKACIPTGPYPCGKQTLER
Sequence of Coagulation factor X (Homo sapiens) (P00742 235-488 limits assumed): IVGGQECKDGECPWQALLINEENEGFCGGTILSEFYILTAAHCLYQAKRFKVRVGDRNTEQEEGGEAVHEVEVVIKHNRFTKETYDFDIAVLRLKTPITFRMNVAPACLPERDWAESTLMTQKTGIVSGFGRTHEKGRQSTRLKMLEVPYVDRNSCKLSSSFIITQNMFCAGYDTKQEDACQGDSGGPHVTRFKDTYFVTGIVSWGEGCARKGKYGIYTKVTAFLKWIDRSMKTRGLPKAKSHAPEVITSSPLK

[12] = Half life in Wistar Hannover rat at 0.3 to 0.5 mg/kg, iv by LC-MS/MS analysis; assay type: ADME, organism-based; details: in vivo, dose 0.3-0.5 mg/kg, time <=24 hrs; how it was run: as §2
[13] = Blood clearance in Wistar Hannover rat at 0.3 to 0.5 mg/kg, iv by LC-MS/MS analysis; assay type: ADME, organism-based; details: whole blood, dose 0.3-0.5 mg/kg, time <=24 hrs; how it was run: as §2
[14] = biological target: T1, Nuclear receptor subfamily 1 group I member 2 (Homo sapiens, UniProt O75469); assay: Activation of human PXR human hepatocytes assessed as induction of CYP3A4 mRNA expression incubated for 48 hrs by qPCR analysis; assay type: ADME, tissue-based, Hepatocyte
T1 sequence (O75469 whole entry): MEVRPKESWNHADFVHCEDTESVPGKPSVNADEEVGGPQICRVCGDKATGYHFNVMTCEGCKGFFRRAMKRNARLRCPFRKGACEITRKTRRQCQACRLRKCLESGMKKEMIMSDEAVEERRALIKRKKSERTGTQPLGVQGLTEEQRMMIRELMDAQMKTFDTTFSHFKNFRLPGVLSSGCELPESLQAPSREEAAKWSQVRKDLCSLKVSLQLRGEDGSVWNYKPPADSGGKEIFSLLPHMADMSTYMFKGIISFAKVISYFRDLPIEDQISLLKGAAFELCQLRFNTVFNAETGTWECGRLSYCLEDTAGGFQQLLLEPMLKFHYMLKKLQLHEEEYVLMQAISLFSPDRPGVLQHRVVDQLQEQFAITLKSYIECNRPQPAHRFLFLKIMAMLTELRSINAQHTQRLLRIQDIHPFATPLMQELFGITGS
How it was run: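 Human hepatocytes in collagen sandwich, cultured 1 d, then treated with eight 1:3 serial concentrations for 2 consecutive days with daily media change. mRNA isolated on magnetic beads, reverse transcribed, and quantified by TaqMan qRT-PCR against actin/tubulin. Fold induction over vehicle by ΔΔCt; NOEL reported.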

[15] = biological target: Tissue-type plasminogen activator (Homo sapiens) (UniProt P00750); assay: Inhibition of purified human plasma tPA up to 20 uM using CH3SO2-DPhe-Gly-Arg-AMC substrate incubated for 30 mins by fluorescence based assay; details: dose microM <=20, time 30.0 min; how it was run: as §1
Sequence of Tissue-type plasminogen activator (Homo sapiens) (P00750 36-562 limits assumed): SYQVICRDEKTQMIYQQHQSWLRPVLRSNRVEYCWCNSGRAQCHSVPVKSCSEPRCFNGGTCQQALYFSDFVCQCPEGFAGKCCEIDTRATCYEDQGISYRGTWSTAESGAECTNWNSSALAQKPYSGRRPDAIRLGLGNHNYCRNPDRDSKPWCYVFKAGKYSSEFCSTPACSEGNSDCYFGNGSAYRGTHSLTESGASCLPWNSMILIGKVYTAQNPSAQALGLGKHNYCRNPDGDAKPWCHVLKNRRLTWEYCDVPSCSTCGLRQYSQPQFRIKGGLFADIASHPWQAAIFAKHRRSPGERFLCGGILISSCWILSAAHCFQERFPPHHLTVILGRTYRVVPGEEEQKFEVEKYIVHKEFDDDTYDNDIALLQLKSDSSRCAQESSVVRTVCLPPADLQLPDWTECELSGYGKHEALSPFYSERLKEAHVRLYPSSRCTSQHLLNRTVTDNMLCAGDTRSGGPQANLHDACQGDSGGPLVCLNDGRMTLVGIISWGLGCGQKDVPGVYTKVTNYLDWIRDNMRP

Plasma = assay: Anticoagulation activity in human plasma assessed as drug level causing doubling of APTT incubated for 3 mins; assay type: functional; details: 0.05 h
[16] = Clearance in Wistar rat hepatocytes at 1 uM incubated up to 90 mins by LC-MS/MS analysis; assay type: ADME, cell-based, Hepatocyte; details: Wistar
How it was run: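 Fresh male Wistar rat hepatocytes, 1 × 10⁶ viable cells/mL, in Williams' medium E at 37 °C, pH 7.4, with 1 μM substrate and <1% acetonitrile. Samples at 2–90 min quenched in acetonitrile and analysed by LC-MS/MS.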

[17] = Tmax in orally dosed healthy human; assay type: ADME, organism-based; details: in vivo, po
[18] = biological target: T1, Nuclear receptor subfamily 1 group I member 2; assay: Activation of human PXR expressed in human HepG2 cells; assay type: ADME, cell-based
How it was run: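 HepG2 cells transiently co-transfected with human PXR and a luciferase reporter under the human CYP3A4 promoter, 48 h before readout. 24 h after seeding, 1:3 serial dilutions (2 nM to 50 μM, 0.5% DMSO) added. Luminescence normalized to rifampicin (100%) and DMSO (0%). MEC is the lowest concentration raising signal above 4-fold SD of DMSO background.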

[19] = Protein binding in human plasma; assay type: ADME, cell-free; details: read-out: PPB (converted)

Sequence of Coagulation factor XI (Homo sapiens) (P03951 19-387 limits assumed): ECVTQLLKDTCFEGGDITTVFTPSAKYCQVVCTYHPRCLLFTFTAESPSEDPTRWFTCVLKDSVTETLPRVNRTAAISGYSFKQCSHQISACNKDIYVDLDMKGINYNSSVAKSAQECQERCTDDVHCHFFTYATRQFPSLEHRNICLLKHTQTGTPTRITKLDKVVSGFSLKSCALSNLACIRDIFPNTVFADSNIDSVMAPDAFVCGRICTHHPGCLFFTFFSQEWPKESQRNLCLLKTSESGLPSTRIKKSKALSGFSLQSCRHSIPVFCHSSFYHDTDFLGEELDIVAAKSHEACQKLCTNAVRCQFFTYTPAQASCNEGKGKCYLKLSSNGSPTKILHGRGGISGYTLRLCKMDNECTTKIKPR
Sequence of Coagulation factor XI (Homo sapiens) (P03951 388-625 limits assumed): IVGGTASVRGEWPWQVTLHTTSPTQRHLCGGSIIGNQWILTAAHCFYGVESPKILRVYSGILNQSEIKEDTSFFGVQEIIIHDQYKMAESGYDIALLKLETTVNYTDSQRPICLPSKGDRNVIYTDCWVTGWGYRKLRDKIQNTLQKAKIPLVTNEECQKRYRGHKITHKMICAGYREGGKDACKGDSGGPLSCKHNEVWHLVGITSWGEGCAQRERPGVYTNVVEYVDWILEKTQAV

COc1cc(C(=O)N2C[C@H](C)OC[C@@H]2CCO)cc2nc(N[C@H](CF)c3cccc(Cl)c3)oc12
IC50 [1]: 6.5 nM | inhibition [2]: inactive | AUC/dose [3]: 0.34 kg·h/L | MRT [4]: 1.2 h | bioavailability [5]: 38% | Papp A→B at 2 h [6]: 13.1 ×10⁻⁶ cm/s | Activity (Rattus norvegicus): Dose-dependent effect | fraction unbound [7]: 0.22 | fold change (FC) [8]: < 2 | inhibition (Trypsin (Homo sapiens)): inactive | inhibition [9]: inactive | half-life [10]: 9.5 h | inhibition [11]: inactive | half-life [12]: 1.4 h | clearance [13]: 51.7 mL/min/kg | NOAEL [14]: > 10000 ng/mL | inhibition [15]: inactive | 2aPTT (Plasma): 0.7 µM | CLhep predicted at 1 µM [16]: 31.7 mL/min/kg | Tmax [17]: 0.75 h | MEC [18]: 1.9 µM | fraction unbound [19]: 0.22

From ChEMBL document CHEMBL4665889, “Design, Synthesis, and Pharmacological Characterization of a Neutral, Non-Prodrug Thrombin Inhibitor with Good Oral Pharmacokinetics” (J Med Chem, 2020)
